Measurements: the RNAGym collection of RNA variant scans (doi:10.1126/science.aae0568)
Variants at the floor of the assay were thinned out.

B1: tRNA (parent)
chain: GUUCCGUUGGCGUAAUGGUAACGCGUCUCCCUCCUAAGGAGAAGACUGCGGGUUCGAGUCCCGUACGGAACG

Variants of: B1
Experiment: yeast fitness relative to wild type (ratio to wild type); higher = fitter; tRNA-Arg(CCU), competitive growth, 37 C, YPD
Procedure, shortened: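 Genotype frequency changes were the basis for Darwinian fitness relative to wild type. The frequencies came from 100-nucleotide paired-end sequencing of gene amplicons from the start population and each end population of pooled yeast strains with tRNA-Arg(CCU) gene variants at the native locus. Competition ran in YPD at 37°C for 24 hours in six replicates, genotypes needed ≥ 100 starting reads, and estimates < 0.5 were set to 0.5.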

Variant | yeast fitness
GUUCCGUCGGCGUAAUGGCAACGCGUCUCCCUCCUAAGGAGAAGACUGCGGGUACGAGUCCCGUACGGAACG [U8C U19C U54A] | 0.542
GUUCCGUCGGCGUAAUGGUAACGCGUCAGCCUCCUAAGGAGAAGACUGCGGGUUCGCGUCCCGUACAGAACG [U8C U28A C29G A57C G67A] | ≤ 0.5
GUUCCGUCGGCGUAAUGGUAACGCGUCUCCCCCCUAAGGAGAAGAAUGCGGGUUAGAGUCCCGUACGGAACG [U8C U32C C46A C55A] | 0.625
GUUCCGUCGGCGUAAUGGUAACGCGCCUCCCUCCUAAGGAGAAGACUGCGGGUUCGAGUCCCGUACGGAACG [U8C U26C] | 0.837
GUUCCGUCGGCGUAAUGGUAACGCGGCUCCCUCCUAAGGAGAAGACUGCGGGUUCGAGUCCCGUACGGAACG [U8C U26G] | 0.959
GUUCCGUCGGCGGAAUGGUAAUGCGUCUCCCUCCUAAGGAGAAGACUGAGGGUUCGAGUCCCGUACGGCACG [U8C U13G C22U C49A A69C] | ≤ 0.5
GUUCCGUCGGCGUAAUGGAAACGCGUCUCCCUCCUAGGGAGAAGACUGCGGGUUCGAGUCCCGUACGGAACG [U8C U19A A37G] | 0.559
GUUCCGUCGGCGUAAGGGUAACGCGUCUCCCUCCUAAGGACAAGACUGCGGGUUCGAGUCCCGUACGGAACG [U8C U16G G41C] | ≤ 0.5
GUUCCGUCGGCGUAAUGGUAACGCGGCUCCCUGCUACGGAGAAGACUGCGGGUACGAGUCCCGUACGGAACG [U8C U26G C33G A37C U54A] | ≤ 0.5
GUUCCGUCGGCGUAAUGGAAAGGUGUCUCCCUGCUAAGGAGAAGACUGCGGGUUCGAGUCCCGUACGGAACG [U8C U19A C22G C24U C33G] | ≤ 0.5
GUUCCGUCGGCGUAAUGGAAACGCGUCUCCCUCCUAAGGAGAAGACUGCGGGUUCGAGUCCCGUACGGAACG [U8C U19A] | 0.923
GUUCCGUCGGCGUAACGGUAACGCGUCUCCCUUCUAAGGAGAUGACUGGCGGUUCGAGUCUCGUAUGGAACG [U8C U16C C33U A43U C49G G50C C61U C66U] | ≤ 0.5
GUUCCGUCGGCGUAAUGGAAACGUGUCUCCCUCCUAAAGAGAAGACUGCGGGUCCGAGUCCCGUAAGGAACG [U8C U19A C24U G38A U54C C66A] | ≤ 0.5
GUUCCGUCGGCGUAAAGGAAAUGCGUCUCCCUCCUAAGGAGAAGACUGCGGGUUCGAGUCCCGUACGGAACG [U8C U16A U19A C22U] | 0.536
GUUCCGUCGGCGUAAUGGUAACGCGACUCCCUCCUAAGGUGAAGACUGCGGGUUCGAGUCCCGUACGGAACG [U8C U26A A40U] | 0.613
GUUCCGUCGGCGUAAUGGUAACGCGUCUCCCACCUAAGGAGAAGACAGCGGGUUCCAGUCCCGUACGGAACG [U8C U32A U47A G56C] | 0.944
GUUCCGUCGGCGUAACGGUAACGCCUCUCCCUCCUAAGGAGAAGACAGCGGGUUCGAGUCCCGUGCGGAACG [U8C U16C G25C U47A A65G] | ≤ 0.5
GUUCCGUCGGCGUAAUGGCAACGCGUCUCCCUCCUAAGGAGAAGACUGCGGGUUGGAGUCCCGUACGGAACG [U8C U19C C55G] | ≤ 0.5
GUUCCGUCGGCGUAAUGGCAACGCGUCUCCCUCCUAAGGAGAAGACUGCGGGUUUGAGUCCCGUACGGAACG [U8C U19C C55U] | ≤ 0.5

Variant | yeast fitness
GUUCCGUCGGCGUAAUGGUAACGCGUCCCCCUCCUAAGGAGAAGACUGCGGGUUCGAGUCCCGUACGGAACG [U8C U28C] | 0.834
GUUCCGUCGGCGUAACGGUAACGUGUCUCCCUCCUAAGGAGAAGACAGCGGGUUUGAGUCCCGUACGGAACG [U8C U16C C24U U47A C55U] | ≤ 0.5
GUUCCGUCGGCGUAACGGUUACGCGUCUCUCUCCUAAGCAGAAGGCUGCGGGUUCGAGUCCCGUACGGCACG [U8C U16C A20U C30U G39C A45G A69C] | ≤ 0.5
GUUCCGUCGGCGUAAUGGUAACGCGUCACCCUCCUAAGGAGAAGAGUGCGGGUUAGAGUCCCGUACGGAACG [U8C U28A C46G C55A] | 0.731
GUUCCGUCGGCGUAAAGGUAACGCGUCUCCCUCCUAAGGAGAAGACUGCGGGUUCGAGUCCCGUACGGAACG [U8C U16A] | 0.934
GUUCCGUCGGCGUAACGGUAACGCGUCUGCCUCCUAAGGAGAAGACUGCGGGUUCGAGUCCCGUACGGAACG [U8C U16C C29G] | ≤ 0.5
GUUCCGUCGGCGUAACGGUAACGCGUCUCCCUCCUAAGGAGAAGACUGCGGGUUCGAGACCCGUACGGAACG [U8C U16C U59A] | ≤ 0.5
GUUCCGUCGGCGUAAUGGUAACGCGUCUCCCACCUAAGGUCAAGAAUGCGGAUUCGAGUCCCGUACGGAACG [U8C U32A A40U G41C C46A G52A] | ≤ 0.5
GUUCCGUCGGCGUAAUGGUAACGCGUCUCCCCCCUAAGGAGAAAACUGCGGGUUCGAGUCCCGUACGGUACG [U8C U32C G44A A69U] | 0.724
GUUCCGUCGGCGUAAUGGCAACGCGUCUCCCUCCUAAGGAGAAGACUGCGGGUUCGUGUCCCGUACGGAACG [U8C U19C A57U] | ≤ 0.5
GUUCCGUCGGCGUAAUGGAAACGCGUCUCCCUCCUAAGGCGAACACUCCGGGUUCGAGUCCCGUACGGAACG [U8C U19A A40C G44C G48C] | ≤ 0.5
GUUCCGUCGGCGUAACGGUAACGCGUCUCCCUCCUAAGGAGAAGACUGCGGGUUCGAGUCCCGUACUGAACG [U8C U16C G67U] | 0.576
GUUCCGUCGGCGUAACGGUAACGCGUCUCCCUCCUAAGGAGAAGACUGCGGGGUCCAGUACCGUACGGAACG [U8C U16C U53G G56C C60A] | ≤ 0.5
GUUCCGUCGGCGUAACGGUAACGCGUCUCCCUCCUAAGGAGAAGACUGCGGGUUCGAGUCCCGUACGGAUCG [U8C U16C A70U] | 0.577
GUUCCGUCGGCGUAAUGGUAACGCGUCUCCCACCUAAGGAGAAGACUGCGGGUUCGAGUCCCGUACGGAACG [U8C U32A] | 0.755
GUUCCGUCGGCGUAAUGGUAACGCGACUCCCUCCUAAGGAGAAGACUGCGGGUUCGAGUCACGUUCGGAACG [U8C U26A C61A A65U] | ≤ 0.5
GUUCCGUCGGCGUAAUGGUAACGCGUCUCCCCCCUAAGGAGAAGACUACGGGUUCGAGUCCCGUACGGAACG [U8C U32C G48A] | 0.591
GUUCCGUCGGCGUAAGGGUAACGCAUCUCCCUCCUAAGGAGAAGACUGCGGGUUCGAGUCCCGUACGGAGCG [U8C U16G G25A A70G] | ≤ 0.5
GUUCCGUCGGCGUAAAGGUAACGCGUCUCCCUGCUAAGGACAAGACUGCGGGUUCCAAUCCCCUUCGGAACG [U8C U16A C33G G41C G56C G58A G63C A65U] | ≤ 0.5
